# Screening results from PubChem BioAssay.
# This is a sample that favours compounds with a hit; in the whole collection about 2.1% have one here.
# MT stabilize HCS: microtubule stabilizers in HeLa cells; HeLa tubulin immunostaining HCS, 24 h; share of cells brighter than vehicle mean+2SD; % tubulin-high responders, % at 10 µM; hit rate 0.83% among 200,000; AID 2205;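 active means plate Z-score above 3 for both tubulin-high and condensed-nucleus cell shares, with cell loss under 80%, at 10 µM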;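 further: anti alpha tubulin signal scored within the nucleus-defined area of each cell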
# Ba/F3 V617F tox: reduce viability of Ba/F3 cells dependent on JAK2V617F; Ba/F3 EpoR-JAK2V617F viability, ATP luminescence; inhibition, % at 5.6 µM; hit rate 1.1% among 220,000; AID 1446;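 active means inhibition above the campaign mean plus 3 SD over all tested compounds, cut at about 24% in these data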;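 further: cytokine-independent growth of Ba/F3 cells driven by EpoR plus mutant JAK2; 0% = DMSO-treated cells and 100% = JAK inhibitor I control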
# BaF3 parental: counter-screen for JAK2V617F inhibitors: parental Ba/F3 viability inhibitors | CellTiter-Glo ATP luminescence | inhibition, % at 5.6 µM | hit rate 1.1% among 220,000 | AID 1486;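 active means inhibition above a per-campaign cutoff, the mean inhibition of all tested compounds plus 3 SD, cut at about 27% in these data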;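 further: 0% = DMSO wells and 100% = JAK Inhibitor I control wells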
# KLF5 inhibitor: suppresses KLF5 promoter-driven expression. DLD-1 KLF5 promoter-luciferase reporter, luminescence. inhibition, % at 5 µM. hit rate 0.23% among 290,000;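 active means inhibition above a per-plate limit of that plate's mean compound inhibition plus 3 SD, cut at about 60% in these data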;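 further: 0% = DMSO wells and 100% = LY294002 at 200 µM; higher means less KLF5 promoter-driven luciferase light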
# bCat nuc transl: alters nuclear translocation of beta-catenin in HeLa cells; hit rate 0.3% among 190,000; nuclear translocation activity, % at 5 µM; AID 1665; immunofluorescence imaging;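 active means nuclear translocation activity above 50% at 5 µM, with a well cell count of 50 or more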;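 further: per-cell ratio of nuclear to cytoplasmic median beta-catenin stain intensity; plate controls were DMSO negative control for no effect and GSK-3 inhibitor IX positive control for full effect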
#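 Test system: HeLa cells, endogenous beta-catenin; Compound: single 5 µM dose plus 0.02–20 µM confirmation series; Times: compound exposure 24 h at 37°C; Signal: fluorescence imaging of beta-catenin antibody stain plus DAPI; Read-out: % activation, nuclear-to-cytoplasmic median beta-catenin signal ratio per cell.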
# IEC-6 tox-1: counter-screen for KLF5 inhibitors: cytotoxicity in IEC-6 cells. IEC-6 cytotoxicity, luminescence viability. AID 1825. hit rate 0.78% among 290,000. inhibition, % at 5 µM;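 further: 0% = plate median of test compound wells and 100% = cytotoxic reference compound wells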
# KLF5 inh confirm: confirmation of KLF5 inhibitors | shares compounds with KLF5 inhibitor | DLD-1 KLF5 promoter firefly luciferase reporter, luminescence | inhibition, % at 4 µM | hit rate 79% among 610 | AID 1834;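 active means inhibition above a set limit taken from the earlier primary screen, cut at about 63% in these data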;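 further: 0% = DMSO wells and 100% = LY294002 at 200 µM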
# IEC-6 tox-2: kills rat IEC-6 cells in KLF5 counter-screen; IEC-6 rat intestinal cells, viability luminescence; shares compounds with KLF5 inhibitor; hit rate 56% among 610; inhibition, % at 4 µM; in the data active means inhibition above about 23%;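 further: cells exposed to compounds for 48 hours before viability read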
# IEC-6 cytotox cf: IEC-6 cytotoxicity, confirmation assay; shares compounds with IEC-6 tox-1; IEC-6 rat intestinal epithelial viability, luminescence; inhibition, % at 5 µM; hit rate 63% among 1,900; AID 1907;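 further: 0% = vehicle and 100% = reference cytotoxic drug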
# The depositor's hits bear a star; . = not tested or not shown. Unless noted, no stated cut-off is given here; in the data, active means inhibition above about 22%; inactive means the rest.
SMILES,MT stabilize HCS,Ba/F3 V617F tox,BaF3 parental,KLF5 inhibitor,bCat nuc transl,IEC-6 tox-1,KLF5 inh confirm,IEC-6 tox-2,IEC-6 cytotox cf
COc1ccc(N2CCN(C(=O)NCc3cccc(OC)c3)CC2)cc1,.,.,.,-7,.,-1,.,.,.
O=C(Nc1ccc(Cl)cc1)N(C1=NCCC1)c1ccc(OC(F)F)cc1,3,4,9,-4,0,2,.,.,.
CCOc1ccc(NC(=S)Nc2cc(C)[nH]n2)cc1,2,-3,2,-40,0,-4,.,.,.
COc1cccc(/C=N/NC(N)=S)c1OCc1ccccc1Cl,4,3,0,-23,.,1,.,.,.
C=CCN1C(=O)N/C(=C/c2ccccc2OCC(=O)Nc2ccc(F)cc2)C1=O,2,1,4,-11,-2,-8,.,.,.
O=C(c1ccc(CNS(=O)(=O)c2ccc(Br)cc2)cc1)N1CCCCC1,.,.,.,-13,.,9,.,.,.
O=C(c1ccc(OC2CCN(CCCc3ccccc3)CC2)cc1)N1CCCC1,.,.,.,-17,.,5,.,.,.
NNC(=O)c1[nH]c2ccccc2c1-c1ccccc1,.,.,.,82*,.,95*,0,1,11
COc1ccccc1CNc1ccc(Br)cn1,.,.,.,-67,.,-4,.,.,.
COc1cc(SC)ccc1C(=O)Nc1nc2ccccc2[nH]1,.,.,.,100*,.,77*,98*,44*,59*
CCOc1ccc(-c2cc(N3C(=O)Nc4ccccc4N3O)n[nH]2)cc1,2,76*,77*,69*,-2,70*,2,19,2
O=C1N(Cc2cccnc2)C[C@@H]2C[C@@H](c3cccc(OC4CCCC4)c3)N3CCC[C@@]123,3,-1,8,-6,0,-4,.,.,.
CCn1c2ccccc2c2cc(/C=N/NC(=O)c3cc(O)cc(O)c3)ccc21,3,6,11,-24,0,0,.,.,.
COc1ccc(/C=N/NC(=O)CCn2cnc(-c3ccccc3)c2-c2ccccc2)cc1OC,22*,58*,63*,35,46,71*,.,.,46*
CC(=O)Nc1cccc(-c2nnc(SCC(=O)n3c4c(c5ccccc53)CCCC4)n2C)c1,1,-1,5,-29,-1,-3,.,.,.
CCOC(=O)CN1C2=NCCN2c2ccccc21,2,-1,0,79*,-1,-2,3,8,.
Cc1ccc(C(=O)c2cc([N+](=O)[O-])ccc2N2CCOCC2)c(C)c1,6,76*,84*,74*,135*,91*,84*,70*,59*
O=C(NCCc1ccccc1)c1ccc2c(c1)OCO2,.,.,.,63*,.,2,39,6,.
CC(C)(C)C(=O)/C(=C/c1ccc(Cl)cc1)n1cncn1,.,.,.,19,.,29*,.,.,19
Cc1ccc(C)c(CSc2nc3[nH]ncc3c(=O)[nH]2)c1,23*,83*,76*,65*,21,63*,68*,53*,.
COc1cc(-c2noc(C)c2/C=C/c2cccc([N+](=O)[O-])c2)cc(OC)c1OC,.,.,.,64*,.,79*,79*,54*,54*
COC(=O)c1[nH]c2c(c1C)C(=O)CC(c1cccc(OC)c1)C2 (centres undefined),.,.,.,78*,.,86*,89*,64*,62*
Cc1ccc2[nH]c(=O)c(C3C(C#N)=C(N)Oc4c3ccc3cccnc43)cc2c1 (centres undefined),1,-3,2,4,26,3,.,.,.
COc1ccc(OC)c(Nc2c3c(nc4ccccc24)CCC3)c1,.,.,.,64*,.,85*,111*,63*,58*
Cc1ccc(C(=O)C[n+]2ccc(Cc3ccccc3)cc2)cc1,9,2,12,-17,-2,-3,.,.,.
SMILES,MT stabilize HCS,Ba/F3 V617F tox,BaF3 parental,KLF5 inhibitor,bCat nuc transl,IEC-6 tox-1,KLF5 inh confirm,IEC-6 tox-2,IEC-6 cytotox cf
COc1cccc(NC(=O)CCc2nc(-c3ccccc3F)no2)c1,4,3,6,-17,0,6,.,.,.
Cc1cc(C)cc(-n2nnn(C3C/C(=N/NC(N)=S)C4OCC3O4)c2=S)c1 (centres undefined),2,6,6,7,0,2,.,.,.
O=C(NC1CCc2ccccc21)c1cc(COc2c(F)cccc2F)on1 (centres undefined),.,2,3,-24,2,8,.,.,.
CC(C)(C)N1CC(OC(N)=O)C1,.,2,-4,-23,0,3,.,.,.
CCOC(=O)c1cc2c(nc1C)-c1cc(Cl)cc(Cl)c1OC2O (centres undefined),3,2,8,5,-1,-4,.,.,.
CCN(CC)c1ccc2c(cc1=O)[C@@H](NC)CCc1cc(OC)c(OC)c(OC)c1-2,.,.,.,70*,.,85*,92*,81*,76*
COc1cc(OC)c(NC(=O)c2csc(C)c2)cc1Cl,.,.,.,-29,.,-4,.,.,.
Cc1ccccc1C1=NC(C(F)(F)F)(C(F)(F)F)c2c(n(C)c(=O)n(C)c2=O)N1,3,3,6,-3,4,5,.,.,.
COCCCNc1nnc(Cc2ccc(Cl)cc2)c(=O)[nH]1,.,.,.,62*,.,82*,80*,38*,60*
O=C(Nc1ccc(S(=O)(=O)N2CCOCC2)cc1)c1ccc([N+](=O)[O-])o1,.,68*,66*,99*,2,67*,5,8,11
O=C(CN1CCOCC1)Nc1ncc(Cc2cccc3ccccc23)s1,0,-1,8,-1,1,-2,.,.,.
O=C(c1cc([N+](=O)[O-])ccc1N1CCOCC1)N1CCN(c2ccccc2)CC1,.,.,.,82*,.,90*,90*,73*,62*
Cc1cc2nc(-c3ccc[nH]c3=O)[nH]c2cc1C,.,.,.,83*,.,40*,61,16,33*
CCOC(=O)COc1cccc2c(=O)n(CC(=O)NCc3ccc(F)cc3)ccc12,.,72*,68*,63*,74*,7,80*,23*,.
Cc1ccccc1CSc1nc2[nH]ncc2c(=O)[nH]1,3,2,9,-12,-4,6,.,.,.
Cc1cc(NCc2ccccn2)n2ncc(-c3ccc(Cl)cc3)c2n1,.,-2,0,-14,-1,29*,.,.,30*
COc1cc(-c2noc(C)c2-c2ccc(N(C)C)nc2)cc(OC)c1OC,.,.,.,76*,.,93*,85*,82*,59*
O=C(NC(=S)Nn1cnnc1)c1ccccc1Br,.,-3,-2,-13,-1,-2,.,.,.
CCn1c2ccccc2c2cc(NC(=O)c3cc(OC)c(OC)c(OC)c3)ccc21,23*,87*,86*,83*,4,92*,89*,86*,89*
O=[N+]([O-])c1cc(Cl)cc2c1nc(NCCO)c1ccccc12,.,-1,8,21,5,25*,.,.,26*
COC(=O)c1cc(C(=O)N2CCN(c3ccccc3OC)CC2)cc([N+](=O)[O-])c1,27*,67*,71*,74*,70*,69*,80*,63*,.
